Experimental data published in PMC11229370 (Nucleic Acids Research, 2024).

Legend:
BtProRS2 [1] = biological target: T1, BtProRS2 (Bacillus thuringiensis, UniProt Q6HNZ7); assay: HF inhibition assay; format: biochemical
T1 sequence (Q6HNZ7 1-476): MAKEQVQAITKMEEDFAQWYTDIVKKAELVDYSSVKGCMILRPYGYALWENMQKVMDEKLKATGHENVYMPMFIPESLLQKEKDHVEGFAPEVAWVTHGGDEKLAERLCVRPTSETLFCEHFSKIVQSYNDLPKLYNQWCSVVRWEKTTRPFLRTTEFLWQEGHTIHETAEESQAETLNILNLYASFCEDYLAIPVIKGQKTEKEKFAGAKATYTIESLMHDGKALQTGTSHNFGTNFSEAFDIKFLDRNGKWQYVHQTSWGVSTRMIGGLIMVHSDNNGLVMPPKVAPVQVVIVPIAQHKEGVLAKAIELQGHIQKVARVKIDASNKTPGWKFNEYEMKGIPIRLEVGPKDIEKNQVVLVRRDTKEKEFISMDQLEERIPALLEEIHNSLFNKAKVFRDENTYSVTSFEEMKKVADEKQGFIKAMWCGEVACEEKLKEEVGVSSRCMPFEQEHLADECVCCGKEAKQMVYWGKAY
Outline: (§1)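 Purified His6-tagged enzyme (100 nM final) was mixed with test compound (0.1 nM–10 μM) in 50 μl aminoacylation buffer. Incubation was 10 min at 30°C, with TCA-filter scintillation counting. Relative activity is rate with inhibitor over rate without, and curves were fitted per enzyme.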

[2] = tested on: P-type ProRS (such as Pseudomonas aeruginosa ProRS); details: cited from earlier work
T. gondii ProRS = details: cited from earlier work
P. falciparum ProRS = details: cited from earlier work
[3] = tested on: total cellular extracts of B. thuringiensis; assay: HF inhibition assay with total cellular extracts; format: biochemical, Bacillus thuringiensis; details: 3 μg of total cellular extracts in 50-μl aminoacylation buffer, 30°C, 10 min
Outline: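 B. thuringiensis ATCC 13367 was grown 24 h at 30°C in LB with shaking, PBS-washed, glass-bead lysed on ice in HEPES pH 7.2 buffer with protease inhibitors, and cleared. Extract (3 μg) was incubated with test compound (0.1 nM–10 μM) 10 min at 30°C; [3H]-proline charging of tRNA^Pro was filter-counted. Relative activity curves were fitted using the individual-enzyme curves to give the ProRS1 activity proportion.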

BtProRS1 [4] = biological target: T2, BtProRS1 (Bacillus thuringiensis, UniProt Q6HEZ6); assay: HF inhibition assay; format: biochemical
T2 sequence (Q6HEZ6 1-566): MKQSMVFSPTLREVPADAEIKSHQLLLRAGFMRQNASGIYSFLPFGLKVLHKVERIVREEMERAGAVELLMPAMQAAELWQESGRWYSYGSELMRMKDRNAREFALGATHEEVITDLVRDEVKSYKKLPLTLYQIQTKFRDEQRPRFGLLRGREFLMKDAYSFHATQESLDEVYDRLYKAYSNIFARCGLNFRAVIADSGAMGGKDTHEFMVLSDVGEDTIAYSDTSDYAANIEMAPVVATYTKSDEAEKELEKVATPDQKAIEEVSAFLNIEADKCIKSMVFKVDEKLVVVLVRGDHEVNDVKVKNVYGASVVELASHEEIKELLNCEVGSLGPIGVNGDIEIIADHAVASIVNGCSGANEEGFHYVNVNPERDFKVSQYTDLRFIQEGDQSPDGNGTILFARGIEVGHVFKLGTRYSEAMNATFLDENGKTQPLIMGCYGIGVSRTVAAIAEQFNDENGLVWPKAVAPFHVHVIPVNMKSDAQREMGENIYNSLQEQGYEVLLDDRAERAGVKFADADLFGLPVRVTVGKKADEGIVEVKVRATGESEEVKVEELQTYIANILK
Outline: as §1

BtProRS2 [5] = biological target: T1, BtProRS2; assay: Aminoacylation after pretreatment of the enzyme with H2O2, DTT, urea or GnHCl; format: biochemical
Outline: (§2)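 Purified His6-tagged enzymes were expressed in E. coli BL21-CodonPlus(DE3) and purified by Ni-NTA. Enzymes at 1000 nM were pretreated 10 min at 20°C with H2O2 (0–32 mM), DTT (0–80 mM), urea (0–3200 mM) or GnHCl (0–3200 mM). They were then diluted to 100 nM final in buffer with 4 mM ATP, 10 μM transcribed tRNA^Pro and 21.13 μM [3H]-proline, run 10 min at 30°C, with TCA filter counting; three independent experiments.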

BtProRS1 [6] = biological target: T2, BtProRS1; assay: as above; format: biochemical
Outline: as §2

| Structure (SMILES) | IC50 (BtProRS2 [1]) | IC50 for BtProRS2 lower than that for BtProRS1 (BtProRS2 [1]; ratio of IC50 BtProRS1 to BtProRS2) | less effective against a P-type ProRS than against E-type ProRS [2] | IC50 (T. gondii ProRS) | IC50 (P. falciparum ProRS) | IC50 [3] | IC50 (BtProRS1 [4]) | IC50 (BtProRS2 [5]) | IC50 (BtProRS1 [6]) |
| --- | --- | --- | --- | --- | --- | --- | --- | --- | --- |
| O=C(CC1NCCCC1O)Cn1cnc2cc(Br)c(Cl)cc2c1=O (stereo not drawn) [HF, halofuginone] | 0.17 µM | 4 fold | ~100 fold | 0.00541 µM | 0.009 µM | ~0.4 µM | 0.68 µM | – | – |
| O[C@@H](CS)[C@@H](O)CS (racemic) [DTT, Dithiothreitol] | – | – | – | – | – | – | – | > 80000 µM | 27000 µM |
